In the library only some 2.7% were active in any assay of this set; here they are far more common.
Lipid droplet: modulators of hepatic lipid droplet formation; 0.4% of 240,000 active; inhibition, % at 6.5 µM; AML12 mouse hepatocytes, oleate lipid droplets, BODIPY imaging;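 active = lipid droplet intensity inhibited by at least 50%, with more than 500 cells counted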
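System: AML12 hepatocytes (mouse). Probe or stimulus: oleic acid at 100 µM to induce lipid droplet formation. Times: overnight treatment with compound plus oleate. Detection: Image-based BODIPY and DAPI two-channel analysis. Evaluation: percent inhibition of filter-corrected integrated lipid droplet intensity per well.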
NTR1 ag: NTR1 (human) agonism; P30989; NTR1-U2OS beta-arrestin-GFP spot imaging, agonist mode; activation, % at 20 µM; 0.17% of 330,000 active; AID 493036;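 active = activation at or above 40% of the spot to cytoplasm intensity ratio, with at least 20 cells analyzed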
MC4R antagonist: antagonists of human melanocortin 4 receptor (MC4R); P32245; MC4R-expressing cells, MTII-stimulated cAMP, LANCE TR-FRET; inhibition, % at 6.5 µM; 0.48% of 360,000 active; AID 540295;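 active = inhibition above its plate's cutoff, the mean of tested wells on that plate plus 3 SD, cut at about 29% in these data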
Target sequence (P32245 whole entry, looked up): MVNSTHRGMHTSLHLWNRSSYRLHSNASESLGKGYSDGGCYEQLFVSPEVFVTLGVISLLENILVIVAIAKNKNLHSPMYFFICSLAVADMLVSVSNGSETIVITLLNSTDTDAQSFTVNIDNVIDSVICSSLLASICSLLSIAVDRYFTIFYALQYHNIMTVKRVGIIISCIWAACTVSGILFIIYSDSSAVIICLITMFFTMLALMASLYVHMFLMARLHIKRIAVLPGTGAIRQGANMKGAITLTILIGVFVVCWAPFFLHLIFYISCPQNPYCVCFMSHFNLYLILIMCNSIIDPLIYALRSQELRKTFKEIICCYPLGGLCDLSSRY
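Test system: U2OS cells stably expressing human melanocortin 4 receptor (MC4R); also added: Melanotan II challenge; compound: 6.5 µM single dose; timing: 30-min compound preincubation, 1-h Melanotan II challenge, 1-h detection, room temperature; signal: Eu-cAMP/anti-cAMP TR-FRET, emission 671 nm; repeats: one well per compound, no replicates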
MC4R ag barr: human MC4R agonism via beta-arrestin. P32245. U2OS MC4R beta-arrestin complementation, luminescence; percent of melanotan II response, DMSO zero. activation, % at 8.9 µM. 0.98% of 360,000 active;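 active = activation above a per-plate cutoff, the mean activation of sample wells on that plate plus 3 SD, cut at about 8% in these data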
PREPL inhibitor: inhibitors of human prolyl oligopeptidase-like enzyme PREPL | 0.68% of 320,000 active | Q4J6C6 | inhibition, % at 5.96 µM | AID 2751 | recombinant PREPL, fluorescence polarization activity-based probe; in the data active = inhibition above about 43%
HTR2A ag: mouse HTR2A agonism via beta-arrestin recruitment; P35363; CHO-K1 mHTR2A beta-arrestin complementation, luminescence; percent of 30 µM serotonin response; activation, % at 7.6 µM; 0.66% of 360,000 active;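 active = activation above a run cutoff, the mean activation of all tested compounds plus 3 SD, cut at about 14% in these data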
Lipid drop inh: hepatic lipid droplet formation inhibition, confirmed. inhibition, % at 5.2 µM. AML12 mouse hepatocytes, BODIPY lipid droplet imaging; droplets induced with 100 µM oleic acid. shares compounds with Lipid droplet. 65% of 870 active;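 active = inhibition of lipid droplet metric at least 50%, with more than 300 cells in each of four replicates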
AML12 cytotox: counter-screen for cytotoxicity in AML12 mouse hepatocytes | shares compounds with Lipid droplet | DAPI nuclear morphology cytotoxicity imaging; active compounds read high; cells fed 100 µM oleate overnight | z-score at 5 µM | 3% of 870 active | AID 463200; in the data active = z-score above about 6.3;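 note: compound exposure lasted overnight at 37 °C before fixation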
AML12 tox ATP: AML12 hepatocyte cytotoxicity, confirmed; shares compounds with Lipid droplet; AML12 mouse hepatocyte viability, ATP luminescence; cells loaded with 100 µM oleic acid; 530 tested, under 10 active; cytotoxicity, % at 50 µM;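 active = cytotoxicity above 50% in each of four replicates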;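 note: compound exposure lasted overnight at 37 °C before the ATP read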
Hits are given with their value; . = inactive; / = no result shown.

SMILES	Lipid droplet	NTR1 ag	MC4R antagonist	MC4R ag barr	PREPL inhibitor	HTR2A ag	Lipid drop inh	AML12 cytotox	AML12 tox ATP
Cc1nn(-c2ccc([N+](=O)[O-])cc2)c2c1C(c1cccc(Br)c1)N1C(=N2)C(=O)Nc2ccccc21 (configuration not stated)	117.5	.	.	.	.	.	82.4	.	.
CCC(=O)Nc1cccc(-c2nc3ccc(C)cc3o2)c1	.	.	.	.	.	.	/	/	/
CCOC(=O)C1CCC(CN(Cc2ccccc2)S(=O)(=O)c2ccc([N+](=O)[O-])cc2)CC1 (configuration not stated)	59.4	.	.	.	.	.	81.5	.	.
CCc1ccccc1NC(=O)c1cccc(NC(=O)/C=C/c2ccco2)c1	53.4	.	.	.	.	.	.	.	/
CC(=O)c1ccc2c(c1)N(CCCN(C)C)c1ccccc1S2	/	/	.	.	/	.	/	/	/
Cc1ccccc1Nc1nc(N)nc(COC(=O)c2ccc3c(c2)OCCO3)n1	/	/	.	.	/	.	/	/	/
O=C(NCc1ccc(Cl)cc1)C1CCC(=O)N(C2CCCCCC2)C1 (configuration not stated)	.	.	.	.	.	.	/	/	/
COc1ccc(C(C(=O)NC2CCCC2)N(CCC(C)C)C(=O)CCC(=O)Nc2cc(C)on2)cc1 (configuration not stated)	62.5	.	.	.	.	.	81.2	.	.
Cc1ccc(NC(=O)C2CCCN(S(=O)(=O)c3c(C)noc3/C=C/N(C)C)C2)cc1F (configuration not stated)	56.9	.	.	.	.	.	76.8	.	.
Cc1cc(SCCC(=O)O)nc2ccccc12	/	.	.	.	.	.	/	/	/
Cc1ccc(CN2CCN(c3ccccc3)CC2)o1	75.1	.	.	.	.	.	.	.	/
COc1ccc(N(Cc2cc(=O)[nH]c3ccccc23)C(C)=O)cc1	74.9	.	.	.	.	.	.	.	/
CCN1C(=O)/C(=C2\C=Cc3cc(C)ccc3N2CC)OC1=S	67.7	.	.	.	.	.	73.5	.	.
CCOc1ccc(-c2csc(NNC3=NCCCCC3)n2)cc1	84	.	.	.	.	.	111	.	.
Cc1ccc(-c2cnc3c(c2)C(=O)N([C@H](C)CO)C[C@@H](C)[C@@H](CN(C)C(=O)Cc2ccccc2)O3)cc1	/	/	.	.	/	.	/	/	/
O=C1CSC(c2ccncc2)N1Cc1ccccc1 (configuration not stated)	.	.	.	.	.	.	/	/	/
CC(C)c1ccc(NC(=O)C2Cc3c(-c4cccc(F)c4)ccnc3O2)cc1 (configuration not stated)	/	/	.	.	/	.	/	/	/
CN(C)c1ccc(C(CNS(=O)(=O)c2ccc3ccccc3c2)c2c[nH]c3ccccc23)cc1 (configuration not stated)	.	.	.	.	.	.	/	/	/
Cc1ccc(-n2nnnc2SCC(=O)Nc2ncc(Cc3ccccc3Cl)s2)cc1	79	.	.	.	.	.	104	.	.
N#Cc1cc2cc(Cl)ccc2[nH]c1=O	/	/	/	/	/	.	/	/	/
CCOc1ccccc1C(=O)N1CCCCC1C (configuration not stated)	.	.	.	.	.	.	/	/	/
CN(C)c1ccc(NC2=C([N+](=O)[O-])CS(=O)(=O)C2)cc1	84	.	.	.	.	.	.	.	/
Cc1nn(-c2ccccc2)c(N)c1Sc1ccc([N+](=O)[O-])cc1	.	.	.	.	.	.	/	/	/
Cc1oc2ccc(OCc3ccc(F)cc3Cl)cc2c1C(=O)O	56.9	.	.	.	.	.	.	.	/
c1ccc(-c2csc(NNC3=NCCCCC3)n2)cc1	63	.	.	.	.	.	115	.	.
SMILES	Lipid droplet	NTR1 ag	MC4R antagonist	MC4R ag barr	PREPL inhibitor	HTR2A ag	Lipid drop inh	AML12 cytotox	AML12 tox ATP
CCCCN(C(=O)CCC(=O)Nc1cc(C)on1)C(C(=O)NC1CCCC1)c1ccc(OCC)cc1 (configuration not stated)	74	.	.	.	.	.	91	.	.
Brc1ccc(Br)c2cnccc12	/	/	.	.	/	.	/	/	/
CCOc1cc([C@@H]2C[C@H]3CN(c4ccccc4)C(=O)[C@]34CCCN24)ccc1OC	80	.	.	.	.	.	97	.	.
CCOc1ccc(C(C)NC(=O)Cc2ccccc2F)cc1OCC (configuration not stated)	50.3	.	.	.	.	.	92.9	.	.
CCC(Sc1nc2ccsc2c(=O)n1-c1ccc(Cl)c(C)c1)C(=O)NCc1ccco1 (configuration not stated)	54	.	.	.	.	.	64	.	/
COC(=O)[C@@H]1C[C@@]2(O)[C@H](O)[C@H](O)[C@H](O)C[C@H]2N1Cc1cc(F)ccc1F	50.3	.	.	.	.	.	.	.	/
C=CCN1C(=O)c2ccccc2NC1c1cc(Br)cs1 (configuration not stated)	.	.	.	.	.	.	/	/	/
CCC(C)C(=O)N1c2ccccc2C(=C2SC(C(=O)OC)=C(C(=O)OC)S2)C(=S)C1(C)C (configuration not stated)	67	.	.	.	.	.	112	.	.
CCCCOc1ccc(/C=C/C(=O)OCC(=O)c2c(N)n(C)c(=O)n(C)c2=O)cc1OCC	52	.	.	.	.	.	67	.	.
CN(Cc1ccccc1)C(=O)COC(=O)COc1ccc(C#N)cc1	.	.	.	.	.	.	/	/	/
COc1ccc(C)cc1NCC(=O)Nc1ccc(C(C)(C)C)cc1	.	.	.	.	.	.	/	/	/
O=C(Nc1ccccc1N1CCCCC1)c1ccc(-c2cc(Cl)ccc2Cl)o1	/	.	.	.	.	.	/	/	/
COc1cc(Cc2nc3ccccc3n2C(C)c2nc3ccccc3[nH]2)cc(OC)c1 (configuration not stated)	/	/	/	/	/	.	/	/	/
CCOC(=O)C1CCN(C(=O)C2(NC(=O)Nc3ccc(F)cc3F)CCCCC2)CC1	69.4	.	.	.	.	.	96.8	.	.

Bioassay records as filed in PubChem BioAssay.
